From PMC428586 (Reproductive biology and endocrinology : RB&E, 2004)
Values joined by “and” are separate entries in the source; they are usually repeats but may differ in a detail not shown here. Equal entries are not always repeated. Marks after values point to notes of the source that are not given here.

Tests used:
[1] = test system: hamster oviduct (infundibulum) cilia; assay: Ciliary beat frequency assay, hamster oviductal explants in vitro; assay type: cell-based, golden hamster (Mesocricetus auratus); settings: for Efficacy, Ciliary Beat Frequency: mean percentage of inhibition at the LOAEL
[2] = test system: hamster oviduct (infundibulum); assay: Oocyte pickup rate assay, hamster oviduct explants in vitro; assay type: cell-based, golden hamster (Mesocricetus auratus); settings: for Efficacy, Oocyte Pickup Rate: mean percentage of inhibition at the LOAEL
How it was run: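 Female golden hamsters were primed with 25 IU PMSG on estrous day 1 and 25 IU hCG on day 3, then killed with CO2 about 12 h later. On infundibulum explants, transit time of an oocyte-cumulus complex (OCC) along a fixed path was timed, 6–10 times each in EBSS-H/0.1% BSA control, one test dose (10-13–10-5 M screen; ANOVA), and recovery. The LOAEL was repeated to n = 4 infundibula, and efficacy was taken as mean % inhibition there.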

[3] = test system: hamster oviduct infundibular smooth muscle; assay: Infundibular smooth muscle contraction assay, hamster oviduct explants in vitro; assay type: cell-based, golden hamster (Mesocricetus auratus); settings: for LOAEL, Contraction Rate: lowest observable adverse effect level, hamster infundibulum in EBSS-H with 0.1% BSA, n = 4 infundibula; for Efficacy, Contraction Rate: mean percentage of inhibition at the LOAEL; for LOAEL, infundibular smooth muscle contraction: as stated in the abstract
[4] = test system: female mice; settings: due to effects on adrenal function; cited from earlier work
[5] = test system: rats; settings: dose-dependent; cited from earlier work
[6] = test system: male rats; settings: cited from earlier work
[7] = test system: chick chorioallantoic membrane (CAM); settings: due to inhibition of DNA synthesis; cited from earlier work
[8] = lowest observable adverse effect level, hamster infundibulum in EBSS-H with 0.1% BSA, n = 4 infundibula
[9] = more inhibitory than pyridine, pyridine data ref 16

Row | Compound | LOAEL, Ciliary Beat Frequency [1, 8] | Efficacy, Ciliary Beat Frequency [1] | Efficacy, Oocyte Pickup Rate [2] | LOAEL, Contraction Rate [3] | Efficacy, Contraction Rate [3] | LOAEL, Ciliary Beat Frequency ([1]; as stated in the abstract) | LOAEL, oocyte pickup rate ([2]; as stated in the abstract) | LOAEL, infundibular smooth muscle contraction [3] | also measured
1 | Cc1cnc(C)c(C)n1 [2,3,5-trimethylpyrazine] | 10^-9 M | 18% | 10% | 10^-9 M | 58% |  |  |  | 
2 | Cc1cnc(C)cn1 [2,5-dimethylpyrazine] | 10^-8 M | 34% | 10* % | 10^-9 M | 40% |  |  |  | Efficacy, Oocyte Pickup Rate ([2]; listed as 2,5-Dimethylpyrazine): 9.9%; Effect on onset of puberty [4]: delayed the onset of puberty; Effect on uterine weight [5]: caused a decrease in uterine weight
3 | Cc1cncc(C)n1 [2,6-dimethylpyrazine] | 10^-6 M | 5** % | 3.5% and 3** % | 10^-7 M | 85*** % |  |  |  | LOAEL, oocyte pickup rate [2, 8]: 10^-9 M; Efficacy, Contraction Rate ([3]; listed as 2,6-Dimethylpyrazine): 85%
4 | CCc1cnccn1 [2-ethylpyrazine] |  | 3** % | 45* % |  | 38% | 1 picomolar | 10 picomolar | 1 picomolar | Decrease of LOAEL in the smooth muscle contraction assay relative to pyrazine [3]: 1000 fold
5 | COc1nccnc1C [2-methoxy-3-methylpyrazine] | 10^-9 M | 18% | 13% |  | 17** % |  |  |  | Efficacy, Contraction Rate ([3]; listed as 2-Methoxy-3-methylpyrazine): 17%
6 | Cc1cnccn1 [2-methylpyrazine] |  | 11* % | 43* % |  | 61** % | 1 picomolar | 10 picomolar | 10 picomolar | Decrease of LOAEL in the smooth muscle contraction assay relative to pyrazine [3]: 100 fold
7 | Cc1cnc(C)c(S)n1 [3,6-dimethylpyrazine-2-thiol] |  |  |  |  |  |  |  |  | Effect on prostate and seminal vesicle weights [6]: caused a decrease in prostate and seminal vesicle weights
8 | c1cnccn1 [pyrazine] |  | 25% | 29% | 10^-9 M | 40% | 1 picomolar | 10 picomolar | 1 nM | Inhibitory potency relative to pyridine, ciliary beat frequency [1, 9]: at least 1 million; LOAEL dose, oocyte pickup rate assay ([2]; LOAEL expressed in ppb for comparison with food levels): 4 ppb; Inhibitory potency relative to pyridine, oocyte pickup rate [2, 9]: at least 1 million; Inhibitory potency relative to pyridine, infundibular smooth muscle contraction [3, 9]: at least 1 million; Effect on CAM and embryo growth [7]: inhibited both CAM and embryo growth at picomolar doses
